# The list is not random: actives were taken first. Their share in the collection is about 1.1%.
# PMI activator: activators of human phosphomannose isomerase | P34949 | purified human PMI, coupled resazurin fluorescence, 20 min; hits give high values; 1 = vehicle control, 0 substrate-free wells | activation factor at 20 µM | actives 0.005% (n = 190,000);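 active = activation factor of 2 or more at 20 µM, relative to plate controls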
# Target sequence (P34949 whole entry, looked up): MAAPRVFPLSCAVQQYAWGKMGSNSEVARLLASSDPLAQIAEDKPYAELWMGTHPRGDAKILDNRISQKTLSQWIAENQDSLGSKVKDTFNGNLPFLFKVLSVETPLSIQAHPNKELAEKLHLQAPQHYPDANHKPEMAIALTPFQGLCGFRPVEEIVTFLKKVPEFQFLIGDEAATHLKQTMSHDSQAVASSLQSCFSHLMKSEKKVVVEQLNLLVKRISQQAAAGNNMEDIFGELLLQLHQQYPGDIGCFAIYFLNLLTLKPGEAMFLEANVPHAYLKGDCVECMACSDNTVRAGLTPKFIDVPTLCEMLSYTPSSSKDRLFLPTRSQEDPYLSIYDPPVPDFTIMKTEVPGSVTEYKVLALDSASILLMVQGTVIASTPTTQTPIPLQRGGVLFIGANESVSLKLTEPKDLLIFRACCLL
# Rad51 HR inh: Rad51 (human) homologous recombination inhibition; Q06609; AID 1385; actives 0.085% (n = 200,000); hRad51 DNA strand exchange, fluorescence dequenching; inhibition, % at 10 µM;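 active = inhibition above 40% at the single screening dose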;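 also: 0% = DMSO control wells and 100% = blanks with heterologous ssDNA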
#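 Material: Human Rad51 nucleoprotein filaments preassembled on unlabelled ssDNA | Also added: Labelled 47-mer dsDNA for strand exchange | Dosing: Single dose, 10 µM final compound | Schedule: 30-min compound preincubation and 15-min exchange, both room temperature | Technique: Fluorescence dequenching at 485/520 nm | Measure: Percent inhibition relative to plate controls and blanks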
# Calpain2 inh: blocks pig calpain II enzyme activity; purified calpain II, fluorogenic peptide substrate, 30 min; actives 0.37% (n = 220,000); inhibition, % at 16 µM;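 active = inhibition above about 50%, limit read from the data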
# PMI act satM6P: increases human PMI activity with near-saturating mannose 6-phosphate | activation factor at 20 µM | actives 0.34% (n = 190,000) | P34949 | AID 1216 | coupled PMI enzyme assay, resazurin fluorescence, 20 min; hits give high values; 1 = untreated enzyme, 0 = substrate-free blank;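 active = activation factor of 2 or more at 20 µM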
#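 Test system: human phosphomannose isomerase with PGI, G6PDH, diaphorase coupling enzymes / Doses: 20 µM compound, 1% DMSO / Times: enzyme reaction with compound 20 min at room temperature / Measured by: Diaphorase-driven resazurin-to-resorufin fluorescence, excitation 544, emission 590 nm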
# Efa HMGR inh: blocks class II HMG-CoA reductase of Enterococcus faecalis. inhibition, % at 10 µM. purified E. faecalis HMGR, NADPH absorbance 340 nm kinetic. actives 0.41% (n = 190,000);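 active = inhibition above a set limit, the median over all tested compounds plus 3 SD, cut at about 9.5% in these data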;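 also: enzyme runs in reverse so mevalonate oxidation gives rising NADPH absorbance; 0% = complete reaction with DMSO and 100% = background rate lacking mevalonate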
# * marks the source's active call; other numbers are inactive results; i = inactive; nt = not tested or not shown.
SMILES,PMI activator,Rad51 HR inh,Calpain2 inh,PMI act satM6P,Efa HMGR inh
CSc1ccc(/C=N/Nc2ccc(Cl)c(C(=O)O)c2)cc1,1.7,5,-51,2.4*,-11
CC(=O)NNc1ncnc2ccccc12,0.9,-5,-3,0.9,-6
CC1N(O)C(c2ccc(Cl)cc2Cl)N(O)C1(C)C (stereo not given),1.8,-3,-21,2*,-5
COc1ccc([C@H]2/C=C\CN(C(=O)C3CC3)[C@@H](C)C(=O)N2Cc2ccc(F)cc2)cc1,nt,-4,nt,nt,nt
CC(/C=C/c1ccco1)=N/NC(=O)Cc1cccs1,0.9,-11,-164,0.9,-3
COc1cccc(-c2nnc(NC(=O)c3ccc4ncsc4c3)o2)c1,1.3,-17,-60,1.3,-8
CCc1ccc2c(c1)C(c1ccc([N+](=O)[O-])cc1)=NNC(c1ccc(C)cc1)=N2,0.9,9,61*,0.9,-7
O=[N+]([O-])c1cccc(N/N=C/c2cc([N+](=O)[O-])ccc2O)c1,1.1,10,-22,1,-6
CCC(SC1=N/C(=C/c2ccccc2OC)C(=O)N1c1ccccc1)C(=O)Nc1cc(C)on1 (stereo not given),0.9,-1,-18,0.9,3
CC(NC(=O)CCc1nnc(-c2ccc(-c3ccccc3)cc2)o1)c1nc2ccccc2[nH]1 (stereo not given),0.8,12,-67,0.7,-2
C=CCOc1ccc(Br)cc1CNC(C)(C)C,1.1,6,-13,1.1,22*
O=c1c(N2CCOCC2)coc2ccccc12,1.8,13,17,2.8*,-5
COc1cccc(O[C@@H]2O[C@@H]3COC(C)(C)O[C@H]3[C@H](O)[C@H]2NC(C)=O)c1,1,-3,-14,1,10*
O=C(c1cccc(COc2ccc(Cl)cc2Cl)c1)N1CCN(c2ccccn2)CC1,0.8,4,70*,0.8,2
O=C1c2cccc3cccc(c23)C(=O)N1CCN1CCN(C(=S)Nc2ccccc2)CC1,1,nt,-7,1,0
COc1ccc(N2C(=O)N(Cc3cccc(F)c3)c3ccccc3S2(=O)=O)cc1,1,13,63*,1,-2
Nc1c(C(=O)O)sc2nc(-c3ccccc3)c3c(c12)CCCC3,1.5,-5,-46,2.2*,4
COc1ccccc1C1CCCN1Cc1nc(-c2cc3c(cc2Cl)OCO3)oc1C (stereo not given),0.9,-6,32,0.9,-1
COc1cc(/C=N/Nc2ccc(Cl)c(C(=O)O)c2)ccc1OC(=O)c1cccs1,1.6,-50,-60,2.4*,0
O=C(Nc1ccc(OC(=O)c2ccccc2)c(-c2nc3ccccc3s2)c1)c1ccccc1,1,-1,64*,1,-9
COC(=O)c1cccc(NC(=O)c2cc(OC)c(OC)c(OC)c2Br)c1,0.9,4,17,0.9,1
Cc1cc2cc(CNC(=O)NC3CCCCC3)ccc2[nH]1,0.9,-5,39,0.9,-6
O=C1NC(=Nc2ccccc2)S/C1=C/c1cccs1,1.2,10,106*,1.1,-6
CCOc1ccc(C(C)=O)cc1CSc1nc2nc(C)cc(C)n2n1,1,-2,10,1,0
COc1ccc(/C=N/Nc2ccc(C(=O)O)cc2)cc1OC,nt,nt,-12,nt,nt
SMILES,PMI activator,Rad51 HR inh,Calpain2 inh,PMI act satM6P,Efa HMGR inh
NNC(=O)C1CC1c1ccc(Cl)cc1 (stereo not given),0.9,-2,-99,1,19*
O=C(Oc1ccc2c(c1)OCO2)C12CC3CC(CC(C3)C1)C2,0.9,6,66*,0.9,-4
CCN(CC)C(=O)Cn1cc(S(=O)(=O)CC(=O)NC2CCCCC2)c2ccccc21,1,-47,-22,1,1
NC(=S)NNC(=O)c1cccc(Br)c1,1,-6,20,1,17*
CCN1CCN(c2cc(-c3ccccc3)nc3cc(-c4cccc(F)c4)nn23)CC1,0.9,-6,-285,0.9,9.6*
Fc1ccc(COc2ccccc2-c2ccnc3ncnn23)cc1,1,12,-260,1,-7
COc1ccc(-c2csc(C)n2)cc1,1,-2,-11,1,9.8*
CCCCOc1ccc(/C=C/C2=CC(C)(C)NC(=S)N2)cc1OCC,1.6,-9,-12,2*,0
CSc1nncc(/C(C)=N\Nc2ccccc2C)n1,1.8,1,-18,2.2*,-3
CCOC(=O)c1cc2c(=O)n3ccccc3nc2n(C(C)C)c1=NC(=O)c1ccncc1,1.4,7,i,2.2*,-6
CC(=O)/C(=N/Nc1cccc(C)c1)N1CCOCC1,1.7,nt,-19,2.2*,-9
O=C1CC(/C=C/c2ccncc2)=Nc2ccccc2N1,1.7,-2,24,2.1*,0
Cc1ccc(C)c(N=Nc2nc3ccccc3n2C)c1,1.3,1,32,2.2*,-2
COc1ccc(NC(=S)N(CCCN2CCOCC2)Cc2cn(C)c3ccccc23)cc1,0.8,12,54*,0.9,-2
O=C(Cc1ccccc1Cl)Nc1cccc(S(=O)(=O)N2CCOCC2)c1,0.8,1,-2,0.9,-3
COc1ccc(NS(=O)(=O)c2cc(N/C(=N\S(=O)(=O)c3ccccc3)c3ccc(F)cc3)ccc2Cl)cc1,1,4,-42,1,-10
CC1SC(C)C(=O)N(CC(=O)NC2CCCCC2)C1=O (stereo not given),1.2,9,7,1.1,5
CCC(C(=O)NNC(=O)c1cnccn1)c1ccccc1 (stereo not given),0.8,-23,-12,0.9,1
Cc1ccc(NC(=O)N2CCCC2C(=O)Nc2ccc(-n3cnnn3)c(C)c2)cc1 (stereo not given),1,nt,-20,1,9.7*
c1csc(-c2nnc(N3CCCCCC3)c3ccccc23)c1,1,2,8,1.2,2
CC(C)CC(O)(CC(C)C)C(=O)NNc1ccccc1,1.4,8,-6,1.8,15*
Cc1ccccc1NC1=C/C(=N\S(=O)(=O)c2cccs2)c2ccccc2C1=O,0.7,-2,-3,0.8,-2
CN(NC(=O)/C=C/C(=O)O)c1ncc(C(F)(F)F)cc1Cl,1.2,11,-2,1.1,-2
CCN1CCN(C(=O)CN(c2cc(OC)ccc2OC)S(C)(=O)=O)CC1,1,4,2,1,-4
CC(=O)C1=C(O)C(=O)N(CO)C1c1ccccc1F (stereo not given),1.1,4,3,1,-1
CCCC(=O)NC(Nc1c(C)n(C)n(-c2ccccc2)c1=O)C(Cl)(Cl)Cl (stereo not given),1.1,2,-21,1.1,-1
NC1=NC(=O)C2(COC(c3cccnc3)OC2)S1 (stereo not given),1.1,-4,5,1,0
O=[N+]([O-])/C(=C\Nc1ccccc1)S(=O)(=O)c1ccccc1,1,-1,14,0.9,-1
